Laboratory results as given in ChEMBL document CHEMBL1133253, “Improved antibacterial activities of coumarin antibiotics bearing 5',5'-dialkylnoviose: biological activity of RU79115” (Bioorg Med Chem Lett, 2000).
Values after ≈ are worked out from the molar mass of the structure shown.

Legend:
[1] = system: Mus musculus; assay: Protective dose of orally administered compound against intraperitoneally-induced septicaemia model ( vancomycin resistant Enterococci faecium D3HT12 strain) in murine; format: functional; conditions: po, read-out: PD50
How it was run: (§1)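 PD50 was measured in a murine septicaemia model, with infection induced intraperitoneally with the named Gram-positive strain. Test compound was given orally and the PD50 was calculated by the probit method.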

[2] = system: Mus musculus; assay: Protective dose of subcutaneously administered compound against intraperitoneally-induced septicaemia model ([…] PW3 strain) in murine; format: functional; conditions: sc, read-out: PD50
How it was run: (§2)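 Murine septicaemia was induced by intraperitoneal infection, and the compound was given subcutaneously. PD50 was derived by probit analysis.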

[3] = system: Mus musculus; assay: Protective dose of orally administered compound against intraperitoneally-induced septicaemia model ( vancomycin resistant Enterococci faecium D3HM4 strain) in murine; format: functional; conditions: po, read-out: PD50; how it was run: as §1
[4] = system: Mus musculus; assay: Minimum inhibitory concentration of the subcutaneously administered compound evaluated against […] PW3 strain in mice (SC); format: functional
[5] = system: Mus musculus; assay: Protective dose of orally administered compound against intraperitoneally-induced septicaemia model (Enterococci faecium D3HT7 strain) in murine; format: functional; conditions: po, read-out: PD50
[6] = system: Mus musculus; assay: Protective dose of subcutaneously administered compound against intraperitoneally-induced septicaemia model (Staphylococcus aureus HT-17) in murine; format: functional; conditions: sc, read-out: PD50; how it was run: as §2
[7] = system: Mus musculus; assay: Minimum inhibitory concentration of the subcutaneously administered compound evaluated against Staphylococcus aureus HT-17 strain in mice (SC); format: functional
[8] = system: Mus musculus; assay: Protective dose of orally administered compound against intraperitoneally-induced septicaemia model ( vancomycin resistant Enterococci faecium D3HM3 strain) in murine; format: functional; conditions: po, read-out: PD50; how it was run: as §1
[9] = system: Mus musculus; assay: Protective dose of orally administered compound against intraperitoneally-induced septicaemia model (Enterococci faecalis D2HT6 strain) in murine; format: functional; conditions: po, read-out: PD50; how it was run: as §1
[10] = system: Mus musculus; assay: Minimum inhibitory concentration of the subcutaneously administered compound evaluated against Staphylococcus aureus GO3 strain in mice (SC); format: functional
[11] = system: Mus musculus; assay: Protective dose of subcutaneously administered compound against intraperitoneally-induced septicaemia model (Staphylococcus aureus GO3) in murine; format: functional; conditions: sc, read-out: PD50; how it was run: as §2
[12] = system: Staphylococcus aureus; assay: Tested for in vitro antibacterial activity against Staphylococcus aureus 011 HT3 phenotype; format: functional
[13] = system: Staphylococcus aureus; assay: Tested for in vitro antibacterial activity against Staphylococcus aureus 011 GO64 ofloxacin oxacillin erythromycin resistance phenotype; format: functional
[14] = system: Staphylococcus aureus; assay: IC50 was determined for gyrase B of Staphylococcus aureus against novobiocin (0.5 mg/mL) as reference; IC50nov/IC50comp
[15] = system: Enterococcus faecium; assay: Tested for in vitro antibacterial activity against Enterococcus faecium 02D31P2 vancomycin teicoplanin erythromycin resistance phenotype; format: functional
[16] = system: Streptococcus pyogenes; assay: Tested for in vitro antibacterial activity against Streptococcus pyogenes O2A1UC1 phenotype; format: functional
[17] = system: Staphylococcus aureus; assay: Tested for in vitro antibacterial activity against Staphylococcus aureus 011 HT1 novobiocin resistance phenotype; format: functional
[18] = system: Staphylococcus epidermidis; assay: Tested for in vitro antibacterial activity against Staphylococcus epidermidis 012GO42 oxacillin resistance phenotype; format: functional

SMILES | ED50 [1] | ED50 [2] | ED50 [3] | MIC [4] | ED50 [5] | ED50 [6] | MIC [7] | ED50 [8] | ED50 [9] | MIC [10] | ED50 [11] | MIC [12] | MIC [13] | Ratio [14] | MIC [15] | MIC [16] | MIC [17] | MIC [18]
CC(=O)NC[C@H]1CN(c2ccc(N3CCOCC3)c(F)c2)C(=O)O1 [LINEZOLID] | 1.8 mg/kg | 3 mg/kg | 8.6 mg/kg | 1.2 µg/mL (≈ 3.56 µM) | 2.4 mg/kg | 5.8 mg/kg | 1.2 µg/mL (≈ 3.56 µM) | 2.1 mg/kg | 4.2 mg/kg | 2.5 µg/mL (≈ 7.41 µM) | 8.7 mg/kg | – | – | – | – | – | – | –
C#CCONC(=O)O[C@H]1[C@@H](O)[C@H](Oc2ccc3c(O)c(/C(C)=N/OC)c(=O)oc3c2C)O[C@@H](CC)[C@@H]1OC | – | – | – | – | – | – | – | – | – | – | – | 0.3 µg/mL (≈ 0.561 µM) | 0.6 µg/mL (≈ 1.12 µM) | 2.6 | 40 µg/mL (≈ 74.8 µM) | 2.5 µg/mL (≈ 4.68 µM) | 20 µg/mL (≈ 37.4 µM) | 0.3 µg/mL (≈ 0.561 µM)
